Measurements reported in ChEMBL document CHEMBL3352155, “Synthesis, antitumor activity, and structure-activity relationship study of trihydroxylated 2,4,6-triphenyl pyridines as potent and selective topoisomerase II inhibitors” (Eur J Med Chem, 2014).
Counter-ions that a name gives are not always drawn.

Columns and labels:
[1] = target: T1, DNA topoisomerase 1 (Homo sapiens) (UniProt P11387); assay: Inhibition of recombinant human DNA topoisomerase 1 assessed as relaxation of supercoiled DNA pBR322 at 100 uM after 30 mins using ethidium bromide staining by agarose gel electrophoresis
T1 sequence (whole entry): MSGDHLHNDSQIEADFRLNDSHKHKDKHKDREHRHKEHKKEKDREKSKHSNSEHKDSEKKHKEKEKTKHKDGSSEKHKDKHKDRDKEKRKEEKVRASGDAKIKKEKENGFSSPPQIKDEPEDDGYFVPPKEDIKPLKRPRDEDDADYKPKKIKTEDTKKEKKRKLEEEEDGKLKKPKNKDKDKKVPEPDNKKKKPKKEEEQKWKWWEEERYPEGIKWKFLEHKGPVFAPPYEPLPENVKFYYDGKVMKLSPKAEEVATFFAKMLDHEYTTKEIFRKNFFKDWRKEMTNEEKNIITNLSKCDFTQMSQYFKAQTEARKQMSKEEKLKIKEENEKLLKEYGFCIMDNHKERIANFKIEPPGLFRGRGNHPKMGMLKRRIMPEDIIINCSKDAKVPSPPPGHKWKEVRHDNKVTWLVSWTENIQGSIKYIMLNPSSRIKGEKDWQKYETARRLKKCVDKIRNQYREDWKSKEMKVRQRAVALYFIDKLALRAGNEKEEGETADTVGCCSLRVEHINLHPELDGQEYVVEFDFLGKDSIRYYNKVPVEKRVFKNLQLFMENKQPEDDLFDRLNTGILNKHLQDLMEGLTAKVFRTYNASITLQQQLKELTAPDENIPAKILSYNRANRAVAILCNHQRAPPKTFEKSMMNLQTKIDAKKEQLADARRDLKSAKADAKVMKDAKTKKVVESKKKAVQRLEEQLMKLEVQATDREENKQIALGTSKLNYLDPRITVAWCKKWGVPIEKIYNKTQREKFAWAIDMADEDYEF
Procedure, shortened: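 A mix of 100 ng supercoiled pBR322 and 1 unit recombinant human topo I, with or without compound, was held 30 min at 37 °C. Buffer was 10 mM Tris-HCl pH 7.9, 150 mM NaCl, 0.1% BSA, 1 mM spermidine and 5% glycerol. A sarcosyl stop solution ended the reaction. Products ran on 1% agarose in TAE at 15 V for 7 h, were stained with ethidium bromide and quantitated under UV.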

[2] = Cytotoxicity against human HCT15 cells […] by CCK-8 assay; format: functional, cell-based; details: HCT-15
Procedure, shortened: (§1)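 Cells were seeded at 2–4 × 10^4 per well and grown overnight in medium with 10% FBS at 37 °C under 5% CO2. On day 2, after 4 h FBS starvation, the medium was replaced with medium holding graded compound concentrations. On day 4, CCK-8 was added for 4 h and A450 was read. IC50 came from a four-parameter logistic fit; three experiments run in triplicate.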

[3] = target: DNA topoisomerase 2-alpha (Homo sapiens) (UniProt P11388); assay: Inhibition of recombinant human DNA topoisomerase 2alpha assessed as relaxation of supercoiled DNA pBR322 at 20 uM after 30 mins using ethidium bromide staining by agarose gel electrophoresis
Procedure, shortened: (§2)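 The reaction held 200 ng supercoiled pBR322 with 1 unit human topo IIα, with or without compound, for 30 min at 30 °C. Buffer was 10 mM Tris-HCl pH 7.9, 50 mM NaCl, 5 mM MgCl2, 1 mM EDTA, 1 mM ATP and BSA. EDTA was added to stop it. Products ran on 1% agarose in TAE at 25 V for 4 h, were stained with ethidium bromide, and supercoiled DNA was quantitated under UV.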

[4] = test system: DU-145; assay: Cytotoxicity against human DU145 cells after 4 days by CCK-8 assay; format: functional, cell-based; details: DU-145, 96 h; procedure, shortened: as §1
[5] = target: DNA topoisomerase 2-alpha (Homo sapiens) (UniProt P11388); assay: Inhibition of recombinant human DNA topoisomerase 2alpha assessed as relaxation of supercoiled DNA pBR322 at 100 uM after 30 mins using ethidium bromide staining by agarose gel electrophoresis; procedure, shortened: as §2
[6] = test system: T47D; assay: Cytotoxicity against human T47D cells after 4 days by CCK-8 assay; format: functional, cell-based; details: 96 h; procedure, shortened: as §1
[7] = test system: HEK293; assay: Cytotoxicity against HEK293 cells after 4 days by CCK-8 assay; format: cell-based; details: Homo sapiens, HEK293, 96 h; procedure, shortened: as §1

Sequence of DNA topoisomerase 2-alpha (Homo sapiens) (P11388 whole entry): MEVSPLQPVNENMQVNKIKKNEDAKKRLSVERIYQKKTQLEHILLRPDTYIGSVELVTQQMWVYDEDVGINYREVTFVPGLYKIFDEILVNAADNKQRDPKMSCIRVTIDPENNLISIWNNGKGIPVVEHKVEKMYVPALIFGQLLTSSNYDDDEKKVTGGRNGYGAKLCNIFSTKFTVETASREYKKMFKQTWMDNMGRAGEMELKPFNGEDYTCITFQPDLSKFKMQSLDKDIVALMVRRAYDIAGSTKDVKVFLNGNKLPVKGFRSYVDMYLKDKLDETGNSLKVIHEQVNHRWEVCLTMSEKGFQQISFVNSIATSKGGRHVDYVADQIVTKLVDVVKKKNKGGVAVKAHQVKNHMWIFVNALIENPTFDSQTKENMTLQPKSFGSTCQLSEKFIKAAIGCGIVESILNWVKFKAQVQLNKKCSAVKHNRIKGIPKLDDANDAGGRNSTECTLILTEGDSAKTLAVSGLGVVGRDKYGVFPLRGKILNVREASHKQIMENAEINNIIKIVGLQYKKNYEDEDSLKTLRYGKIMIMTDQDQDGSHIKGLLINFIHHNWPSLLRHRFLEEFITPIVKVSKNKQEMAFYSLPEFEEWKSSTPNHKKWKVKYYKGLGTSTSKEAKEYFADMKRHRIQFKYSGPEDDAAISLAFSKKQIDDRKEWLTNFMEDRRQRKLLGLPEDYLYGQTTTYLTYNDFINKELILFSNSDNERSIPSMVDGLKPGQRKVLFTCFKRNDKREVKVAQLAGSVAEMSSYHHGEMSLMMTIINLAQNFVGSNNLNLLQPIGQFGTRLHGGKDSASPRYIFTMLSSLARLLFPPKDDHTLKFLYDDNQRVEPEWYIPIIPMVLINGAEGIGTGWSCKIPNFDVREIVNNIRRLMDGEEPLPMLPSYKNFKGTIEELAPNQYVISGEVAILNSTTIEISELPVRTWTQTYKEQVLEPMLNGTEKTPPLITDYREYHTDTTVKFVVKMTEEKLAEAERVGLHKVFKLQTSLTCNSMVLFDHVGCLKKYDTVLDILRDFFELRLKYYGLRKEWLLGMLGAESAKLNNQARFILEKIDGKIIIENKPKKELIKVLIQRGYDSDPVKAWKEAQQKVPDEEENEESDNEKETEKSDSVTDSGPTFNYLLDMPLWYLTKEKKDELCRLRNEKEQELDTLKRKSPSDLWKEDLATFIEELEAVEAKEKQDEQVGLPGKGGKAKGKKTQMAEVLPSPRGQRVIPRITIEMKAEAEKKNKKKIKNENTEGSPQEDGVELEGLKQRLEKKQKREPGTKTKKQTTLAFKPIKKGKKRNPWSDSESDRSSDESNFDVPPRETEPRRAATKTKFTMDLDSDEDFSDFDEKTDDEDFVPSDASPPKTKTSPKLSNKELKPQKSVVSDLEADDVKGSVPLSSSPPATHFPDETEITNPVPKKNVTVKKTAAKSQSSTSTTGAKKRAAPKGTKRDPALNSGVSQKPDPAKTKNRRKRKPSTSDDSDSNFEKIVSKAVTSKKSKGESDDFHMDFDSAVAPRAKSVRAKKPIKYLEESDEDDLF

Row | inhibition [1] | inhibition [3] | inhibition [5] | SMILES | IC50 [2] | IC50 [4] | IC50 [6] | IC50 [7]
1 | 0% | 48.2% | 90.1% | Oc1ccc(-c2cc(-c3cccc(O)c3)cc(-c3ccc(O)cc3)n2)cc1 | > 50 µM | 1.4 µM | 4.07 µM | > 50000 nM
2 | 0% | 7.4% | 92.2% | Oc1ccc(-c2cc(-c3ccccc3O)cc(-c3cccc(O)c3)n2)cc1 | 4.85 µM | 5.37 µM | 0.65 µM | 5650 nM
3 | 0% | 9.3% | 100% | Oc1cccc(-c2cc(-c3ccccc3O)cc(-c3cccc(O)c3)n2)c1 | 5.15 µM | > 50 µM | 4.57 µM | 130 nM
4 | 0% | 8.3% | 100% | Oc1cccc(-c2cc(-c3cccc(O)c3)nc(-c3cccc(O)c3)c2)c1 | 3.95 µM | 4.04 µM | 2.05 µM | 740 nM
5 | 0% | 3.7% | 100% | Oc1ccc(-c2cc(-c3cccc(O)c3)cc(-c3cccc(O)c3)n2)cc1 | 3.09 µM | 1.94 µM | 3.92 µM | 1560 nM
6 | 1.9% | – | 11.3% | Oc1cccc(-c2cc(-c3cccc(O)c3)nc(-c3ccccc3O)c2)c1 | > 50 µM | > 50 µM | > 50 µM | > 50000 nM
7 | 0% | 15.8% | 100% | Oc1ccc(-c2cc(-c3ccc(O)cc3)nc(-c3cccc(O)c3)c2)cc1 | 3.52 µM | 5.8 µM | 4.47 µM | 840 nM
8 | 1.5% | 38.5% | 80.6% | Oc1ccc(-c2cc(-c3cccc(O)c3)nc(-c3ccccc3O)c2)cc1 | 5.83 µM | 3.42 µM | 4.81 µM | 7420 nM
9 | 0% | 9.6% | 100% | Oc1ccc(-c2cc(-c3cccc(O)c3)nc(-c3cccc(O)c3)c2)cc1 | 3.81 µM | 1.76 µM | 2.23 µM | 730 nM

The next lines start with the compound.

Row | SMILES | inhibition [1] | inhibition [3] | inhibition [5] | IC50 [2] | IC50 [4] | IC50 [6] | IC50 [7]
10 | Oc1cccc(-c2cc(-c3ccccc3O)cc(-c3ccccc3O)n2)c1 | 0% | 6.6% | 87.9% | 3.39 µM | 3.98 µM | 5.76 µM | 730 nM
11 | COc1cccc2c1C(=O)c1c(O)c3c(c(O)c1C2=O)C[C@@](O)(C(=O)CO)C[C@@H]3O[C@H]1C[C@H](N)[C@H](O)[C@H](C)O1 [DOXORUBICIN HYDROCHLORIDE] | – | – | – | – | 3.89 µM | 3.12 µM | 1220 nM
12 | Oc1ccc(-c2cc(-c3ccccc3O)cc(-c3ccccc3O)n2)cc1 | 0.3% | 21.3% | 77.6% | 8.24 µM | 0.36 µM | 0.96 µM | 6990 nM
13 | CC[C@@]1(O)C(=O)OCc2c1cc1n(c2=O)Cc2cc3ccccc3nc2-1 [CAMPTOTHECIN] | – | – | – | 1.98 µM | – | 0.75 µM | 280 nM
14 | Oc1ccc(-c2cc(-c3ccc(O)cc3)nc(-c3ccccc3O)c2)cc1 | 0% | 1.8% | 44% | > 50 µM | > 50 µM | > 50 µM | 26300 nM
15 | Oc1ccc(-c2cc(-c3cccc(O)c3)cc(-c3ccccc3O)n2)cc1 | 8.4% | 1.6% | 31.3% | > 50 µM | > 50 µM | > 50 µM | > 50000 nM
16 | Oc1ccc(-c2cc(-c3ccccc3O)cc(-c3ccc(O)cc3)n2)cc1 | 0.4% | 5.4% | 100% | 1.92 µM | 0.98 µM | 5.35 µM | 780 nM
17 | COc1cc([C@@H]2c3cc4c(cc3[C@@H](O[C@@H]3O[C@@H]5CO[C@@H](C)O[C@H]5[C@H](O)[C@H]3O)[C@H]3COC(=O)[C@H]23)OCO4)cc(OC)c1O [ETOPOSIDE] | – | – | – | 7.74 µM | – | 8.74 µM | 1040 nM
18 | Oc1cccc(-c2cc(-c3ccccc3O)nc(-c3ccccc3O)c2)c1 | 4.9% | 7.1% | 99.4% | 5.02 µM | 5.4 µM | 3.42 µM | 80 nM
19 | Oc1ccc(-c2cc(-c3ccccc3O)nc(-c3ccccc3O)c2)cc1 | 3.7% | 2.9% | 46.9% | > 50 µM | > 50 µM | 18.3 µM | > 50000 nM
20 | Oc1ccccc1-c1cc(-c2ccccc2O)nc(-c2ccccc2O)c1 | 0% | 10.1% | 95.1% | 2.18 µM | 5.04 µM | 2.51 µM | 140 nM
21 | Oc1ccc(-c2cc(-c3ccc(O)cc3)nc(-c3ccc(O)cc3)c2)cc1 | 3.8% | 7.9% | 79.1% | 5.12 µM | 3.16 µM | 4.27 µM | 790 nM
